{"data": "Results of several laboratories", "ADRA1A": "Alpha-1A adrenergic receptor (ADRA1A, Homo sapiens, UniProt P35348)", "OPRK1": "Kappa-type opioid receptor (OPRK1, Cavia porcellus, UniProt P41144)", "note": "pEC50, pKd, pKi: −log10 of the molar value."}
{"Structure (SMILES)": "Cc1cc(O)cc(C)c1C[C@H](N)C(=O)N[C@H](C)C(=O)NCC(=O)N[C@@H](Cc1ccc(Cl)cc1)C(=O)N(C)CCC[C@@]1(c2ccc(F)cc2)OCc2cc(C#N)ccc21", "target": "ADRA1A", "observed": "ligand displacement", "technique": "radioligand", "measurement": "pKi", "value": 5.34}
{"Structure (SMILES)": "N=C(N)NCCC[C@H]1NC(=O)[C@H](Cc2ccc(O)cc2)NC(=O)[C@H](CCCCN)NC(=O)[C@H](Cc2ccccc2)NC1=O", "target": "OPRK1", "observed": "ligand displacement", "technique": "radioligand", "setting": "cell membranes", "measurement": "pKi", "value": 7.17}
{"Structure (SMILES)": "CCCC[C@@H](NC(=O)[C@@H](N)Cc1ccc(O)cc1)C(=O)NCC(=O)N[C@@H](Cc1ccc(F)cc1)C(=O)N(C)CCC[C@@]1(c2ccc(F)cc2)OCc2cc(C#N)ccc21", "target": "ADRA1A", "observed": "ligand displacement", "technique": "radioligand", "measurement": "pKi", "value": 5.18}
{"Structure (SMILES)": "CC[C@H](C)[C@H](NC(=O)[C@H](CCCNC(=N)N)NC(=O)[C@H](CC(C)C)NC(=O)[C@@H](N)Cc1ccccc1)C(=O)N[C@@H](CCCNC(=N)N)C(=O)N1CCC[C@H]1C(=O)N[C@@H](CCCCN)C(=O)O", "target": "ADRA1A", "observed": "cell-free assay", "technique": "radioligand", "measurement": "pKi", "value": "< 5.00"}
{"Structure (SMILES)": "Cc1nccc2c1[nH]c1ccccc12", "target": "Amine oxidase [flavin-containing] A (MAOA, Homo sapiens, UniProt P21397)", "observed": "enzyme activity", "action": "inhibitor", "measurement": "pKi", "value": 6.24}
{"Structure (SMILES)": "Cc1cc(O)cc(C)c1C[C@H](C)C(=O)N[C@@H]1C/C=C\\CC[C@@H](C(N)=O)NC(=O)[C@H](Cc2ccccc2)NC(=O)[C@H](Cc2ccccc2)NC1=O", "target": "OPRK1", "observed": "ligand displacement", "technique": "radioligand", "setting": "cell membranes", "measurement": "pKi", "value": 6.73}
{"Structure (SMILES)": "CNc1nc2cc(OCCCCN3CCN(c4cccc(Cl)c4Cl)CC3)ccc2s1", "target": "Histamine H2 receptor (HRH2, Homo sapiens, UniProt P25021)", "observed": "ligand displacement", "technique": "radioligand", "measurement": "pKi", "value": 6.51}
{"Structure (SMILES)": "Nc1ncnc2c1ncn2[C@@H]1O[C@H](COP(=O)(O)OP(=O)(O)NP(=O)(O)O)[C@@H](O)[C@H]1O", "target": "lptB (Escherichia coli, UniProt P0A9V1)", "observed": "ATPase activity", "action": "inhibitor", "measurement": "pKi", "value": 1.60}
{"Structure (SMILES)": "CSCC[C@H](NC(=O)[C@H](Cc1c[nH]c2ccccc12)NC(=O)[C@@H](N)CO)C(=O)N[C@H](C(=O)N[C@H](C(=O)N1CCC[C@H]1C(=O)N[C@@H](Cc1c[nH]c2ccccc12)C(=O)NCC(=O)N[C@@H](Cc1ccccc1)C(=O)N[C@@H](Cc1c[nH]cn1)C(=O)N[C@@H](CC(C)C)C(=O)N1CCC[C@H]1C(=O)O)[C@@H](C)O)[C@@H](C)O", "target": "Chaperonin GroEL (groEL, Escherichia coli, UniProt P0A6F5)", "observed": "binding", "technique": "ITC", "measurement": "pKd", "value": 5.85}
{"Structure (SMILES)": "Cc1cc(O)cc(C)c1C[C@H](N)C(=O)N[C@H](CCCNC(=N)N)C(=O)N[C@@H](Cc1c[nH]c2ccccc12)C(=O)N[C@@H](CCCCN)C(N)=O", "target": "OPRK1", "observed": "ligand displacement", "technique": "radioligand", "setting": "cell membranes", "measurement": "pKi", "value": 7.78}
{"Structure (SMILES)": "Cc1cc(O)cc(C)c1C[C@H](N)C(=O)N[C@H](C)C(=O)N[C@@H](Cc1ccccc1)C(=O)N[C@@H](CCCN)C(N)=O", "target": "OPRK1", "observed": "ligand displacement", "technique": "radioligand", "setting": "cell membranes", "measurement": "pKi", "value": 7.49}
{"Structure (SMILES)": "Cc1cc(O)cc(C)c1C[C@H](N)C(=O)N[C@H](CCCNC(=N)N)C(=O)N[C@@H](Cc1c(C)cccc1C(C)C)C(=O)N[C@@H](CCCCN)C(N)=O", "target": "OPRK1", "observed": "ligand displacement", "technique": "radioligand", "setting": "cell membranes", "measurement": "pKi", "value": 9.63}
{"Structure (SMILES)": "CC[C@H](C)[C@H](NC(=O)[C@H](CC(=O)O)NC(=O)[C@H](CC(N)=O)NC(=O)[C@@H](NC(=O)[C@H](Cc1ccccc1)NC(=O)[C@H](CO)NC(=O)CNC(=O)[C@H](CC(=O)O)NC(=O)[C@H](C)NC(=O)[C@@H](N)Cc1c[nH]cn1)[C@@H](C)O)C(=O)N[C@@H](CC(N)=O)C(=O)N[C@@H](CCCCN)C(=O)N[C@H](C(=O)N[C@@H](CC(C)C)C(=O)N[C@@H](CC(=O)O)C(=O)N[C@H](C(=O)N[C@H](C(=O)N[C@@H](C)C(=O)N[C@@H](C)C(=O)N[C@@H](CCC(N)=O)C(=O)N[C@@H](CCC(=O)O)C(=O)N[C@@H](Cc1ccccc1)C(=O)N[C@@H](CC(C)C)C(=O)N[C@@H](CC(=O)O)C(=O)N[C@@H](Cc1c[nH]c2ccccc12)C(=O)N[C@H](C(=O)N[C@H](C(=O)N[C@@H](CC(N)=O)C(=O)N[C@H](C(=O)N[C@@H](CCC(N)=O)C(=O)N[C@H](C(=O)N[C@H](C(=O)N[C@@H](CCC(=O)O)C(=O)O)[C@@H](C)O)C(C)C)[C@@H](C)O)[C@@H](C)CC)C(C)C)[C@@H](C)CC)[C@@H](C)CC)C(C)C", "target": "Glucagon-like peptide 2 receptor (GLP2R, Homo sapiens, UniProt O95838)", "observed": "reporter gene", "action": "agonist", "technique": "luciferase", "measurement": "pEC50", "value": "< 6.00"}
